Results from ChEMBL document CHEMBL3576786, “Discovery of target based novel pyrrolyl phenoxy derivatives as antimycobacterial agents: an in silico approach” (Eur J Med Chem, 2015).
Converted amounts (≈) assume the structure as drawn.

What follows are compounds tested on Vero (assay: Cytotoxicity against African green monkey Vero cells assessed as inhibition of cell proliferation by MTT assay). Settings: Chlorocebus sabaeus.
Assay type: cell-based
In short: (§1)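 MTT read-out; IC50 taken as the concentration giving a 50% drop in optical density of treated cells relative to untreated cells.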
In the case of `Oc1cc(O)cc(OCCCOc2ccc(-n3cccc3)cc2)c1`, the IC50 is reported as 220 µM. `c1ccc2cc(OCCCOc3ccc(-n4cccc4)cc3)ccc2c1` gave an IC50 of 238 µM. For `Oc1cc(O)cc(OCCOc2ccc(-n3cccc3)cc2)c1`, the IC50 was 231 µM. `c1ccc2c(OCCOc3ccc(-n4cccc4)cc3)cccc2c1` gave an IC50 of 220 µM. In the case of `Cc1ccc(C)n1-c1ccc(OCCCOc2ccc(-n3cccc3)cc2)cc1`, the IC50 is reported as 235 µM. Work on `CCOc1cc(C=O)ccc1OCCCOc1ccc(-n2cccc2)cc1` yielded an IC50 of 215 µM. With `NNC(=O)c1ccncc1` [ISONIAZID] the IC50 was > 450 µM. With `c1ccc2cc(OCCOc3ccc(-n4cccc4)cc3)ccc2c1` the IC50 was 231 µM. Work on `CCOc1cc(C=O)ccc1OCCOc1ccc(-n2cccc2)cc1` yielded an IC50 of 211 µM. With `c1ccc2c(OCCCOc3ccc(-n4cccc4)cc3)cccc2c1` the IC50 was 240 µM. For `COc1cc(C=O)ccc1OCCCOc1ccc(-n2cccc2)cc1`, the IC50 was 212 µM.

What follows are compounds tested on Mycobacterium tuberculosis (assay: Antimycobacterial activity against Mycobacterium tuberculosis H37Rv assessed as inhibition of bacterial growth after 5 days by Microplate Alamar Blue Assay). Settings: 120 h.
Assay type: functional
Compound `Oc1ccccc1OCCCOc1ccc(-n2cccc2)cc1` has an MIC of 12.5 µg/mL (≈ 40.4 µM). Compound `Oc1cc(Cl)ccc1Oc1ccc(Cl)cc1Cl` [TRICLOSAN] has an MIC of 10 µg/mL (≈ 34.5 µM). Compound `Ic1ccc(OCCCOc2ccc(-n3cccc3)cc2)cc1` has an MIC of 12.5 µg/mL (≈ 29.8 µM). Compound `Cc1ccc(OCCOc2ccc(-n3cccc3)cc2)c(C)c1` has an MIC of 12.5 µg/mL (≈ 40.7 µM). `Oc1cc(O)cc(OCCCOc2ccc(-n3cccc3)cc2)c1` showed an MIC of 3.12 µg/mL (≈ 9.6 µM). For `O=[N+]([O-])c1ccc(OCCCOc2ccc(-n3cccc3)cc2)cc1`, the MIC was 100 µg/mL (≈ 296 µM). In the case of `Cc1ccccc1OCCOc1ccc(-n2cccc2)cc1`, the MIC is reported as 25 µg/mL (≈ 85.2 µM). `c1ccn(-c2ccc(OCCCOc3ccc(-n4cccc4)cc3)cc2)c1` showed an MIC of 6.25 µg/mL (≈ 17.4 µM). `c1ccc2cc(OCCCOc3ccc(-n4cccc4)cc3)ccc2c1` gave an MIC of 3.12 µg/mL (≈ 9.1 µM). `Nc1ccccc1OCCOc1ccc(-n2cccc2)cc1` gave an MIC of 100 µg/mL (≈ 340 µM). With `O=Cc1ccc(OCCOc2ccc(-n3cccc3)cc2)cc1` the MIC was 12.5 µg/mL (≈ 40.7 µM). Compound `Ic1ccc(OCCOc2ccc(-n3cccc3)cc2)cc1` has an MIC of 12.5 µg/mL (≈ 30.8 µM). `O=[N+]([O-])c1ccc(OCCOc2ccc(-n3cccc3)cc2)cc1` was tested, and the MIC was 50 µg/mL (≈ 154 µM). `Oc1cccc(OCCCOc2ccc(-n3cccc3)cc2)c1` gave an MIC of 12.5 µg/mL (≈ 40.4 µM). Compound `Cc1ccc(C)c(OCCOc2ccc(-n3cccc3)cc2)c1` has an MIC of 25 µg/mL (≈ 81.3 µM). `Cc1ccc(OCCCOc2ccc(-n3cccc3)cc2)c(C)c1` was tested, and the MIC was 25 µg/mL (≈ 77.8 µM). With `O=[N+]([O-])c1ccc(OCCCOc2ccc(-n3cccc3)cc2)c([N+](=O)[O-])c1` the MIC was 100 µg/mL (≈ 261 µM). In the case of `Brc1ccccc1OCCCOc1ccc(-n2cccc2)cc1`, the MIC is reported as 25 µg/mL (≈ 67.2 µM). Work on `Cc1ccccc1OCCCOc1ccc(-n2cccc2)cc1` yielded an MIC of 25 µg/mL (≈ 81.3 µM). `c1ccc(OCCOc2ccc(-n3cccc3)cc2)cc1` was tested, and the MIC was 50 µg/mL (≈ 179 µM). Work on `Oc1cc(O)cc(OCCOc2ccc(-n3cccc3)cc2)c1` yielded an MIC of 3.12 µg/mL (≈ 10 µM). `Nc1ccc(OCCOc2ccc(-n3cccc3)cc2)cc1` showed an MIC of 100 µg/mL (≈ 340 µM). With `Nc1cccc(OCCOc2ccc(-n3cccc3)cc2)c1` the MIC was 100 µg/mL (≈ 340 µM). `Nc1ccccc1OCCCOc1ccc(-n2cccc2)cc1` was tested, and the MIC was 100 µg/mL (≈ 324 µM). For `N#Cc1ccc(OCCCOc2ccc(-n3cccc3)cc2)cc1`, the MIC was 6.25 µg/mL (≈ 19.6 µM). Compound `Clc1ccc(OCCCOc2ccc(-n3cccc3)cc2)cc1` has an MIC of 6.25 µg/mL (≈ 19.1 µM). Compound `Oc1cc(OCCOc2ccc(-n3cccc3)cc2)ccc1Cl` has an MIC of 6.25 µg/mL (≈ 19 µM). `Oc1ccc(OCCCOc2ccc(-n3cccc3)cc2)cc1` was tested, and the MIC was 12.5 µg/mL (≈ 40.4 µM). Compound `Clc1cccc(OCCCOc2ccc(-n3cccc3)cc2)c1` has an MIC of 50 µg/mL (≈ 153 µM). Work on `c1ccc2c(OCCOc3ccc(-n4cccc4)cc3)cccc2c1` yielded an MIC of 3.12 µg/mL (≈ 9.49 µM). `Clc1cccc(OCCOc2ccc(-n3cccc3)cc2)c1` gave an MIC of 25 µg/mL (≈ 79.7 µM). Compound `N#Cc1ccc(OCCOc2ccc(-n3cccc3)cc2)cc1` has an MIC of 6.25 µg/mL (≈ 20.5 µM). `Cc1ccc(C)n1-c1ccc(OCCCOc2ccc(-n3cccc3)cc2)cc1` showed an MIC of 3.12 µg/mL (≈ 8.09 µM). For `Cc1ccc(OCCOc2ccc(-n3cccc3)cc2)cc1`, the MIC was 25 µg/mL (≈ 85.2 µM). In the case of `CCOc1cc(C=O)ccc1OCCCOc1ccc(-n2cccc2)cc1`, the MIC is reported as 3.12 µg/mL (≈ 8.55 µM). With `c1ccn(-c2ccc(OCCOc3ccc(-n4cccc4)cc3)cc2)c1` the MIC was 6.25 µg/mL (≈ 18.1 µM). For `Cc1ccc(C)c(OCCCOc2ccc(-n3cccc3)cc2)c1`, the MIC was 25 µg/mL (≈ 77.8 µM). `Brc1cccc(OCCCOc2ccc(-n3cccc3)cc2)c1` was tested, and the MIC was 25 µg/mL (≈ 67.2 µM). In the case of `Oc1ccc(OCCOc2ccc(-n3cccc3)cc2)cc1`, the MIC is reported as 12.5 µg/mL (≈ 42.3 µM). `Clc1ccccc1OCCCOc1ccc(-n2cccc2)cc1` was tested, and the MIC was 25 µg/mL (≈ 76.3 µM). In the case of `Cc1ccc(OCCCOc2ccc(-n3cccc3)cc2)cc1`, the MIC is reported as 12.5 µg/mL (≈ 40.7 µM). `NNC(=O)c1ccncc1` [ISONIAZID] gave an MIC of 0.25 µg/mL (≈ 1.82 µM). `Oc1cc(OCCCOc2ccc(-n3cccc3)cc2)ccc1Cl` was tested, and the MIC was 6.25 µg/mL (≈ 18.2 µM). Compound `Cc1cc(C)cc(OCCOc2ccc(-n3cccc3)cc2)c1` has an MIC of 50 µg/mL (≈ 163 µM). In the case of `c1ccc2cc(OCCOc3ccc(-n4cccc4)cc3)ccc2c1`, the MIC is reported as 3.12 µg/mL (≈ 9.49 µM). `Oc1ccccc1OCCOc1ccc(-n2cccc2)cc1` was tested, and the MIC was 12.5 µg/mL (≈ 42.3 µM). Work on `CCOc1cc(C=O)ccc1OCCOc1ccc(-n2cccc2)cc1` yielded an MIC of 3.12 µg/mL (≈ 8.89 µM). `c1ccc(OCCCOc2ccc(-n3cccc3)cc2)cc1` was tested, and the MIC was 50 µg/mL (≈ 170 µM). In the case of `Cc1cccc(OCCCOc2ccc(-n3cccc3)cc2)c1`, the MIC is reported as 25 µg/mL (≈ 81.3 µM). `Brc1ccc(OCCCOc2ccc(-n3cccc3)cc2)cc1` was tested, and the MIC was 6.25 µg/mL (≈ 16.8 µM). Work on `COc1cc(C=O)ccc1OCCOc1ccc(-n2cccc2)cc1` yielded an MIC of 6.25 µg/mL (≈ 18.5 µM). In the case of `Oc1cccc(OCCOc2ccc(-n3cccc3)cc2)c1`, the MIC is reported as 6.25 µg/mL (≈ 21.2 µM). `Clc1ccccc1OCCOc1ccc(-n2cccc2)cc1` was tested, and the MIC was 25 µg/mL (≈ 79.7 µM). In the case of `O=[N+]([O-])c1ccc(OCCOc2ccc(-n3cccc3)cc2)c([N+](=O)[O-])c1`, the MIC is reported as 100 µg/mL (≈ 271 µM). Work on `Clc1ccc(OCCOc2ccc(-n3cccc3)cc2)cc1` yielded an MIC of 12.5 µg/mL (≈ 39.8 µM). Work on `Brc1ccccc1OCCOc1ccc(-n2cccc2)cc1` yielded an MIC of 25 µg/mL (≈ 69.8 µM). Work on `Cc1ccc(C)n1-c1ccc(OCCOc2ccc(-n3cccc3)cc2)cc1` yielded an MIC of 6.25 µg/mL (≈ 16.8 µM). Compound `Nc1ccc(OCCCOc2ccc(-n3cccc3)cc2)cc1` has an MIC of 50 µg/mL (≈ 162 µM). Work on `Brc1cccc(OCCOc2ccc(-n3cccc3)cc2)c1` yielded an MIC of 25 µg/mL (≈ 69.8 µM). Work on `O=Cc1ccc(OCCCOc2ccc(-n3cccc3)cc2)cc1` yielded an MIC of 12.5 µg/mL (≈ 38.9 µM). `Cc1cc(C)cc(OCCCOc2ccc(-n3cccc3)cc2)c1` was tested, and the MIC was 25 µg/mL (≈ 77.8 µM). In the case of `Fc1ccc(OCCCOc2ccc(-n3cccc3)cc2)cc1`, the MIC is reported as 6.25 µg/mL (≈ 20.1 µM). Compound `c1ccc2c(OCCCOc3ccc(-n4cccc4)cc3)cccc2c1` has an MIC of 1.6 µg/mL (≈ 4.66 µM). For `Nc1cccc(OCCCOc2ccc(-n3cccc3)cc2)c1`, the MIC was 100 µg/mL (≈ 324 µM). With `COc1cc(C=O)ccc1OCCCOc1ccc(-n2cccc2)cc1` the MIC was 3.12 µg/mL (≈ 8.89 µM). `Fc1ccc(OCCOc2ccc(-n3cccc3)cc2)cc1` showed an MIC of 6.25 µg/mL (≈ 21 µM). In the case of `Brc1ccc(OCCOc2ccc(-n3cccc3)cc2)cc1`, the MIC is reported as 12.5 µg/mL (≈ 34.9 µM). `Cc1cccc(OCCOc2ccc(-n3cccc3)cc2)c1` gave an MIC of 25 µg/mL (≈ 85.2 µM).

These compounds were tested on A549 (assay: Cytotoxicity against human A549 assessed as inhibition of cell proliferation by MTT assay). Settings: not given.
Assay type: cell-based
In short: as §1
Work on `Oc1cc(O)cc(OCCCOc2ccc(-n3cccc3)cc2)c1` yielded an IC50 of 227 µM. For `c1ccc2cc(OCCCOc3ccc(-n4cccc4)cc3)ccc2c1`, the IC50 was 235 µM. Compound `Oc1cc(O)cc(OCCOc2ccc(-n3cccc3)cc2)c1` has an IC50 of 237 µM. `c1ccc2c(OCCOc3ccc(-n4cccc4)cc3)cccc2c1` was tested, and the IC50 was 215 µM. Work on `Cc1ccc(C)n1-c1ccc(OCCCOc2ccc(-n3cccc3)cc2)cc1` yielded an IC50 of 237 µM. For `CCOc1cc(C=O)ccc1OCCCOc1ccc(-n2cccc2)cc1`, the IC50 was 223 µM. `NNC(=O)c1ccncc1` [ISONIAZID] was tested, and the IC50 was > 450 µM. In the case of `c1ccc2cc(OCCOc3ccc(-n4cccc4)cc3)ccc2c1`, the IC50 is reported as 233 µM. Compound `CCOc1cc(C=O)ccc1OCCOc1ccc(-n2cccc2)cc1` has an IC50 of 217 µM. `c1ccc2c(OCCCOc3ccc(-n4cccc4)cc3)cccc2c1` was tested, and the IC50 was 243 µM. Work on `COc1cc(C=O)ccc1OCCCOc1ccc(-n2cccc2)cc1` yielded an IC50 of 210 µM.
